Measurements: ChEMBL document CHEMBL3272166, “Quantitative structure-activity relationships in centrally acting imidazolidines structurally related to clonidine” (J Med Chem, 1977)

Tests used:
[1] = tested on: Rattus norvegicus; test: Hypotensive activity in iv dosed anesthetized normotensive Wistar rat assessed as maximal decrease in mean arterial pressure; format: functional, Artery; details: for ED30: Rattus norvegicus, Wistar, Artery, iv
Summary of the method: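 Male Wistar rats (190-220 g) anaesthetised with pentobarbitone sodium 75 mg/kg ip, kept at 37 ± 1 °C, ventilated and heparinised. Carotid arterial pressure recorded; animals outside 100–150 mmHg after ~20 min equilibration discarded. Graded iv doses in saline, with randomised agents and doses and one rat per experiment. Log-dose–response curves of maximal fall in mean pressure gave the dose (μmol/kg) for a 30% decrease (ED30).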

[2] = tested on: Rattus norvegicus; test: Hypotensive activity in iv dosed anesthetized normotensive Wistar rat assessed as maximal decrease in mean arterial pressure measured per gram of brain tissue; format: functional, Artery
[3] = Apparent partition coefficient, log P in octanol and 0.1 M phosphate buffer at pH 7.4; format: physicochemical; details: octanol/0.1 M phosphate buffer
[4] = tested on: Rattus norvegicus; test: Hypotensive activity in iv dosed anesthetized normotensive Wistar rat assessed as 30% decrease in mean arterial pressure; details: Artery

| Compound | log(1/ED30) [1] | ED30 [1] [mg/kg] | log(1/ED30) [2] | logD [3] | ED30 [4] [mg/kg] |
| --- | --- | --- | --- | --- | --- |
| Cc1ccccc1N=C1NCCN1.Cl | -0.67 | 0.99 | 0.91 | -1.82 |  |
| Cl.Clc1cc(Cl)c(N=C2NCCN2)c(Cl)c1 |  | 0.021 |  |  |  |
| Cl.Clc1ccc(Cl)c(N=C2NCCN2)c1 | 0.32 | 0.15 | 0.03 | 0.65 |  |
| Cc1cc(Cl)cc(C)c1N=C1NCCN1.Cl | 0.04 | 0.24 | 0.54 | -0.62 |  |
| Cl.c1ccc(NC2=NCCN2)cc1 | -2.1 | 25 | -0.42 | -1.92 |  |
| Cc1cc(Br)cc(C)c1N=C1NCCN1.Cl | -0.36 | 0.7 | -0.1 | -0.28 |  |
| Cc1cc(Cl)ccc1N=C1NCCN1.Cl | -0.05 | 0.275 | 0.8 | -1.06 |  |
| Cc1ccc(N=C2NCCN2)c(C)c1.Cl | -0.56 | 0.81 | 0.86 | -1.66 |  |
| Cl.Clc1cccc(Cl)c1NC1=NCCN1 [CLONIDINE HYDROCHLORIDE] | 2.14 |  | 1.78 |  | 0.0027 |
| Brc1cccc(Br)c1N=C1NCCN1.Cl | 2.04 | 0.0055 | 1.4 | 1.21 |  |
| Cl.O=[N+]([O-])c1cc(Cl)c(N=C2NCCN2)c(Cl)c1 | -0.34 | 4.5 | -1.68 | 1.92 |  |
| Cl.Clc1cccc(Br)c1N=C1NCCN1 | 2.22 |  | 1.72 | 0.87 | 0.0029 |
| Cl.Clc1ccc(N=C2NCCN2)c(Cl)c1 | 0.68 | 0.061 | 0.58 | 0.29 |  |
| COc1cc(Cl)c(N=C2NCCN2)c(Cl)c1.Cl | -0.78 | 2 | -0.82 | 0.15 |  |
| Cc1ccc(N=C2NCCN2)c(Cl)c1.Cl | 0.68 | 0.053 | 1.07 | -0.48 |  |
| Cl.Clc1cc(Br)cc(Cl)c1N=C1NCCN1 | 1.03 | 0.06 |  | 1.97 |  |
| Brc1cc(Br)c(N=C2NCCN2)c(Br)c1.Cl | 0.28 | 0.58 | -0.65 | 2.24 |  |
| Cc1cccc(C)c1N=C1NCCN1.Cl | 0.85 | 0.032 | 2.14 | -1.54 |  |
| Cl.Clc1ccccc1N=C1NCCN1 | 0.15 | 0.17 | 0.67 | -0.67 |  |
| Cc1cc(Cl)c(N=C2NCCN2)c(Cl)c1.Cl | 1.22 | 0.021 | 0.87 | 0.73 |  |
| Cc1cc(C)c(N=C2NCCN2)c(Cl)c1.Cl | 0.52 | 0.08 | 0.83 | -0.36 |  |
| Cc1cccc(Cl)c1N=C1NCCN1.Cl | 1.12 | 0.019 | 1.57 | -0.57 |  |
| Cl.Fc1cccc(F)c1N=C1NCCN1 | -0.29 | 0.6 | -0.22 | -0.16 |  |
| Cc1cc(Cl)cc(Cl)c1N=C1NCCN1.Cl | 0.57 | 0.079 | 0.4 | 0.47 |  |
| Cc1cc(C)c(N=C2NCCN2)c(C)c1.Cl | -0.07 | 0.28 | 0.98 | -1.28 |  |
| Cl.Clc1cccc(N=C2NCCN2)c1Cl | 1.37 | 0.013 | 1.13 | 0.57 |  |
| Cl.Fc1cccc(Cl)c1N=C1NCCN1 | 1.47 | 0.0125 | 1.13 | 0.52 |  |
